We go through six molecules from ChEMBL document CHEMBL1155958, “Inhibition of oxidative metabolism of tocopherols with omega-N-heterocyclic derivatives of vitamin E” (Bioorg Med Chem, 2008).

Active and inactive are the calls of the source. No cut-off for these calls is given here.

For series [1], the target named is T1, Cytochrome P450 4F2 (Homo sapiens, UniProt P78329).
T1 sequence (P78329 whole entry): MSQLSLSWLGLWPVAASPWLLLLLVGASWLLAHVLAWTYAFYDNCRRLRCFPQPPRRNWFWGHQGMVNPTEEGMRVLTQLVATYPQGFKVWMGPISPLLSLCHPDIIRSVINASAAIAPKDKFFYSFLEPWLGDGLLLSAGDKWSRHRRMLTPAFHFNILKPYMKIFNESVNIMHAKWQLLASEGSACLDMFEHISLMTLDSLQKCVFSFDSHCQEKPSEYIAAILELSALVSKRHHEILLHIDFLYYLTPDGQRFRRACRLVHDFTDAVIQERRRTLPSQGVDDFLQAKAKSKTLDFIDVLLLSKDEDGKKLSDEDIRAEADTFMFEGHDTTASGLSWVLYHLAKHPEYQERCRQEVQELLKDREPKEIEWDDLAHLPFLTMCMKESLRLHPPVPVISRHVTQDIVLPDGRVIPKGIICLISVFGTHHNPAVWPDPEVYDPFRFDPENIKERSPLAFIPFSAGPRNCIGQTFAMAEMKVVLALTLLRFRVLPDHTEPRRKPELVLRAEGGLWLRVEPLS
Nature of the series: Inhibition of CYP4F2-mediated gamma-tocopherol metabolism in human HepG2/C3A cells preincubated for 4 hrs and continued for 48 hrs. The series is classed as cell-based. The note with it: for Activity: human, hepg2/c3a, 48 h. The gist of the method: (§1)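 Confluent HepG2/C3A monolayers pre-incubated 4 hr with inhibitor (ethanol stock) or ethanol vehicle. Medium then replaced with fresh medium containing γ-tocopherol, 25 µM final, plus inhibitor again. After 48 hr, medium analysed by GC-MS for 3'- and 5'-carboxychromanols, with d9-α-CEHC internal standard. Results given as percent inhibition, means and standard deviation.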

The target in series [2] is T2, Cytochrome P450 3A4 (Homo sapiens, UniProt P08684). The series can be described thus: Inhibition of CYP3A4 in human HepG2/C3A cells assessed as testosterone-6-hydroxylase activity. It is filed as ADME, cell-based. The gist of the method: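 Confluent HepG2/C3A cultures pre-incubated 4 hr with inhibitor or ethanol control, then given 50 µM testosterone. After 48 hr, medium extracted with ethyl acetate and 6-hydroxytestosterone measured as its trimethylsilyl ether by GC-MS. Percent inhibition reported as means and standard deviation.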

In series [3] the test system is Mus musculus. Nature of the series: Enrichment in delta-tocopherol in FVB/N mouse bile assessed as tripling in delta-tocopherol/alpha-tocopherol ratio at 500 mg/kg in delta-tocopherol rich diet for 10 days. It is filed as functional, organism-based. Also on record: dose 500 mg/kg.
For series [4], the target named is T2, Cytochrome P450 3A4. The series can be described thus: Inhibition of human recombinant CYP3A4 expressed in insect cell microsome assessed as testosterone-6-hydroxylase activity at 4 uM after 60 mins. The note with it: recombinant enzyme, 1 h. It is filed as ADME, microsomes. In short, it runs like this:
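Insect-cell microsomes expressing only recombinant human CYP3A4 (20 pmol P450) incubated 60 min with 200 µM testosterone, 1 mM NADPH and 0.25% BSA in […], pH 7.4, with or without inhibitor. Reaction stopped with cold ethanol and extracted with hexane/MTBE (7:1). 6-OH-testosterone expressed as nmol per nmol membrane cholesterol.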

Series [5] relates to Mus musculus. Nature of the series: Enrichment in delta-tocopherol in FVB/N mouse liver assessed as doubling in delta-tocopherol/alpha-tocopherol ratio at 500 mg/kg in delta-tocopherol rich diet for 10 days. The series is classed as functional, organism-based. Also on record: dose 500 mg/kg.
The target in series [6] is T1, Cytochrome P450 4F2. Nature of the series: Inhibition of CYP4F2-mediated gamma-tocopherol metabolism in human HepG2/C3A cells at 1 uM preincubated for 6 hrs and continued for 24 hrs. It is filed as cell-based. In short, it runs like this: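 Confluent HepG2/C3A monolayers exposed to 1 µM inhibitor for 6 hr. Then incubated 24 hr in medium with 25 µM γ-tocopherol, inhibitor not replaced. Medium carboxychromanol metabolites measured by GC-MS against d9-α-CEHC internal standard.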

The target in series [7] is T3, CYP4F2 (Homo sapiens, UniProt P78329).
T3 sequence (P78329 whole entry): T1 sequence (P78329 whole entry)
The series can be described thus: Inhibition of CYP4F2-mediated gamma-tocopherol metabolism in human HepG2/C3A cells at 20 nM preincubated for 4 hrs and continued for 48 hrs. It is filed as cell-based. The note with it: probe gamma-tocopherol. The gist of the method: as §1

The target in series [8] is T3, CYP4F2. The series can be described thus: Inhibition of CYP4F2-mediated gamma-tocopherol metabolism in human HepG2/C3A cells at 1.0 uM preincubated for 4 hrs and continued for 48 hrs. The series is classed as cell-based. The settings on record: probe gamma-tocopherol. In short, it runs like this: as §1

T2 sequence (P08684 whole entry): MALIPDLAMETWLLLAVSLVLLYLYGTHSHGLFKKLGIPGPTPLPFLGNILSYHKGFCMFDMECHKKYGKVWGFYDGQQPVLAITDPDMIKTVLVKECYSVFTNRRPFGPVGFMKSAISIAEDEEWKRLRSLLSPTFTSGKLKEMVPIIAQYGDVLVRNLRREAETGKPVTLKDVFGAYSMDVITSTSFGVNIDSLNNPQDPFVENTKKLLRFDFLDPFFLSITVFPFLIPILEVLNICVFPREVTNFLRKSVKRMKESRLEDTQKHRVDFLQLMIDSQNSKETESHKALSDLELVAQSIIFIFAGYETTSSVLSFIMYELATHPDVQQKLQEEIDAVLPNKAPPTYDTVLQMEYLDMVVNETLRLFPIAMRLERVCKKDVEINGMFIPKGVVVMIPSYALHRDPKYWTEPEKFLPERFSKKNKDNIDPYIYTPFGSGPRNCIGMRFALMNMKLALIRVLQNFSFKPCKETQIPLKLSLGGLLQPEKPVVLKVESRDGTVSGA

Consider `Cc1c(C)c2c(c(C)c1O)CC[C@@](C)(CCCCCCCCCn1ccnc1)O2`, for which the IC50 on Cytochrome P450 4F2 [1] (read-out: ED50 (the source's name)) came out at 1 nM. The outcome at Cytochrome P450 3A4 [2] and on Cytochrome P450 4F2 [6] was Active. Further, the result with Mus musculus [3] and in the series on Mus musculus [5] was Active. In addition, the “inhibition (INH)” value at Cytochrome P450 3A4 [4] was determined as 90%.
Consider `Cc1c(C)c2c(c(C)c1O)CC[C@@](C)(CCCCCCCCCn1cnc3ccccc31)O2`, for which the Activity result on Cytochrome P450 4F2 [1] is “Not Active”.
Regarding `Cc1c(C)c2c(c(C)c1O)CC[C@@](C)(CCCCCCCCCn1cncn1)O2`, the result at Cytochrome P450 3A4 [2] was Active. On CYP4F2 [7], the inhibition at 48 h, 0.02 µM stood at 42%.
For `Cc1c(C)c2c(c(C)c1O)CC[C@@](C)(CCCCCCCCCn1nnc3ccccc31)O2`, at Cytochrome P450 4F2 [1], the Activity result is recorded as “Not Active”.
For the molecule `Cc1c(C)c2c(c(C)c1O)CC[C@@](C)(CCCCCCCCCn1nc3ccccc3n1)O2`, on Cytochrome P450 4F2 [1], the Activity result was “Not Active”.
With `Cc1c(C)c2c(c(C)c1O)CC[C@@](C)(CCCCCCCCCn1ccnn1)O2`, the result on Cytochrome P450 3A4 [2] was Active. The inhibition at 48 h, 1 µM on CYP4F2 [8] was determined as 36%.
